Measurements from ChEMBL document CHEMBL4689842, “EUbOPEN Chemogenomics Library wave 1” (2021).

Test system: Fibroblast
Assay: Multiplex assay against human fibroblast
Format: toxicity, cell-based
Outline: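 Cells were classed with CellPathfinder machine-learning gating, first as Hoechst high-intensity objects or normal cells, then (normal cells) as healthy, pyknosed or fragmented nuclei, and finally (pyknosed cells) as mitotic or apoptotic. Staining of live cells at seeding used Hoechst33342, BioTracker Green Microtubule Cytoskeleton Dye, MitoTracker Red and Annexin V Alexa Fluor 680, with imaging on a CQ1 microscope at 37°C and 5% CO2 after compound addition. Tubulin, mitochondrial-mass and membrane-permeability phenotypes are per cents of healthy-nucleus cells.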

[1] = 12 h, 1 µM, compound concentration 1 uM, replicate 1
[2] = 12 h, 1 µM, compound concentration 1 uM, replicate 2
[3] = 12 h, 10 µM, compound concentration 10 uM, replicate 1
[4] = 12 h, 10 µM, compound concentration 10 uM, replicate 2
[5] = 24 h, 1 µM, compound concentration 1 uM, replicate 1
[6] = 24 h, 1 µM, compound concentration 1 uM, replicate 2
[7] = 24 h, 10 µM, compound concentration 10 uM, replicate 1
[8] = 24 h, 10 µM, compound concentration 10 uM, replicate 2

What does the source list for Cl.Cl.NC1(c2ccc(-c3nc4ccn5c(=O)[nH]nc5c4cc3-c3ccccc3)cc2)CCC1?
Population Apoptotic (%) [1]: 71%; Population Fragmented Nuclei (%) [1]: 35%; Population Healthy Nuclei (%) [1]: 48%; Population Hoechst High Intensity Objects (%) [1]: 42%; Population Membrane Permeable-Phenotype (%) [1]: 4%; Population Mitotic Cells (%) [1]: 28%; Population Normal (%) [1]: 57%; Population Pyknosed Nuclei (%) [1]: 15%; Population Tubulin-Different-Phenotype (%) [1]: 6%; Total Cell Count [1]: 437; Population Apoptotic (%) [2]: 87%; Population Fragmented Nuclei (%) [2]: 55%; Population Healthy Nuclei (%) [2]: 35%; Population Hoechst High Intensity Objects (%) [2]: 45%; Population Membrane Permeable-Phenotype (%) [2]: 19%; Population Mitochondria Different-Phenotype (%) [2]: 0%; Population Mitotic Cells (%) [2]: 12%; Population Normal (%) [2]: 54%; Population Pyknosed Nuclei (%) [2]: 9%; Population Tubulin-Different-Phenotype (%) [2]: 16%; Total Cell Count [2]: 161; Population Apoptotic (%) [3]: 37%; Population Fragmented Nuclei (%) [3]: 19%; Population Healthy Nuclei (%) [3]: 38%; Population Hoechst High Intensity Objects (%) [3]: 49%; Population Membrane Permeable-Phenotype (%) [3]: 7%; Population Mitochondria Different-Phenotype (%) [3]: 4%; Population Mitotic Cells (%) [3]: 62%; Population Normal (%) [3]: 50%; Population Pyknosed Nuclei (%) [3]: 41%; Population Tubulin-Different-Phenotype (%) [3]: 42%; Total Cell Count [3]: 610; Population Apoptotic (%) [4]: 80%; Population Fragmented Nuclei (%) [4]: 71%; Population Healthy Nuclei (%) [4]: 14%; Population Hoechst High Intensity Objects (%) [4]: 69%; Population Membrane Permeable-Phenotype (%) [4]: 0%; Population Mitochondria Different-Phenotype (%) [4]: 40%; Population Mitotic Cells (%) [4]: 20%; Population Normal (%) [4]: 30%; Population Pyknosed Nuclei (%) [4]: 14%; Population Tubulin-Different-Phenotype (%) [4]: 20%; Total Cell Count [4]: 114; Population Apoptotic (%) [5]: 45%; Population Fragmented Nuclei (%) [5]: 33%; Population Healthy Nuclei (%) [5]: 51%; Population Hoechst High Intensity Objects (%) [5]: 49%; Population Membrane Permeable-Phenotype (%) [5]: 1%; Population Mitochondria Different-Phenotype (%) [5]: 1%; Population Mitotic Cells (%) [5]: 54%; Population Normal (%) [5]: 50%; Population Pyknosed Nuclei (%) [5]: 15%; Population Tubulin-Different-Phenotype (%) [5]: 9%; Total Cell Count [5]: 428; Population Apoptotic (%) [6]: 57%; Population Fragmented Nuclei (%) [6]: 57%; Population Healthy Nuclei (%) [6]: 32%; Population Hoechst High Intensity Objects (%) [6]: 51%; Population Membrane Permeable-Phenotype (%) [6]: 8%; Population Mitochondria Different-Phenotype (%) [6]: 0%; Population Mitotic Cells (%) [6]: 42%; Population Normal (%) [6]: 48%; Population Pyknosed Nuclei (%) [6]: 9%; Population Tubulin-Different-Phenotype (%) [6]: 16%; Total Cell Count [6]: 157; Population Apoptotic (%) [7]: 24%; Population Fragmented Nuclei (%) [7]: 17%; Population Healthy Nuclei (%) [7]: 38%; Population Hoechst High Intensity Objects (%) [7]: 53%; Population Membrane Permeable-Phenotype (%) [7]: 5%; Population Mitochondria Different-Phenotype (%) [7]: 10%; Population Mitotic Cells (%) [7]: 75%; Population Normal (%) [7]: 46%; Population Pyknosed Nuclei (%) [7]: 44%; Population Tubulin-Different-Phenotype (%) [7]: 42%; Total Cell Count [7]: 622; Population Apoptotic (%) [8]: 83%; Population Fragmented Nuclei (%) [8]: 70%; Population Healthy Nuclei (%) [8]: 14%; Population Hoechst High Intensity Objects (%) [8]: 57%; Population Membrane Permeable-Phenotype (%) [8]: 50%; Population Mitochondria Different-Phenotype (%) [8]: 33%; Population Mitotic Cells (%) [8]: 16%; Population Normal (%) [8]: 42%; Population Pyknosed Nuclei (%) [8]: 14%; Population Tubulin-Different-Phenotype (%) [8]: 16%; Total Cell Count [8]: 97
